Measured values gathered from unrelated publications.
Lines come from different studies, so protocols differ.
Cell line: Vero
Effect on: cell growth or viability

CCCN(CCc1cccs1)[C@H]1CCc2c(O)cccc2C1  CC50 (resazurin): 9.48 µM
O=C(Cn1ccnc1[N+](=O)[O-])NCc1ccccc1  CC50 (MTT): 142 µM
O=C(NNC(=O)c1cc2ccccc2s1)c1ccc([N+](=O)[O-])o1  CC50 (MTT; 48 h): 75 µM
COC(=O)COc1c(Cc2cc(C(C)(C)CC(C)(C)C)cc(-n3nc4ccccc4n3)c2OCC(=O)OC)cc(C(C)(C)CC(C)(C)C)cc1-n1nc2ccccc2n1  viability (MTT; 10 µM, 48 h): 89.5%
CC1(F)CN(C(=O)Cn2c(=O)c(C(=O)NCc3ccc(Cl)cc3)cc3nc(N4CCNC4=O)cnc32)C1  CC50 (CCK-8; 5 days): > 40 µM
CN(C)c1ncnc2c1ncn2[C@@H]1O[C@H](CCl)[C@@H](NC(=O)[C@H](CSC(c2ccccc2)c2ccccc2)NC(=O)OC(C)(C)C)[C@H]1O  CC50 (MTT): > 100 µM
CN1CCN(c2cnc3c(cc(C(=O)NCc4ccc(Cl)cc4)c(=O)n3CC(=O)N3CC(C)(F)C3)n2)C1=O  CC50 (CCK-8; 5 days): > 40 µM
CO[C@@]12[C@H](COC(N)=O)C3=C(C(=O)C(C)=C(N)C3=O)N1C[C@@H]1N[C@@H]12  CC50 (resazurin): 0.39 µM
